Experimental findings from ChEMBL document CHEMBL1140381, “Design and studies of novel 5-substituted alkynylpyrimidine nucleosides as potent inhibitors of mycobacteria” (2005) are described below.

For orientation: inhibition means the change of the read-out against control, counted positive when it falls. As usually defined, the MIC90 is the lowest concentration that inhibits either 90% of growth or 90% of the strains tested, depending on the study.

What all share (assay type): functional
In experiment [1] the test system is Mycobacterium avium. The experiment is described as follows: Inhibition of growth of Mycobacterium avium (ATCC 25291) was determined using microplate alamar blue assay at 100 ug/mL concentration with compound dissolved in DMSO. An outline of the steps:
(§1)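 MABA in 7H9GC medium; M. bovis BCG or M. avium ATCC 25291 frozen inocula at 2.5 × 10⁵ CFU/mL final, 100× DMSO stocks diluted into medium. Incubated 6 days, then alamar blue plus 20% Tween-80 added once bacteria-only wells turned pink, read 24 h later by fluorescence. % inhibition = […]. Triplicate wells, three experiments, mean reported.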
In general terms: Alamar Blue is a resazurin reagent that responds to reducing activity.

The test system of experiment [2] is Mycobacterium avium. In words: Inhibition of growth of Mycobacterium avium (ATCC 25291) was determined using microplate alamar blue assay at 50 ug/mL concentration with compound dissolved in DMSO. The procedure, abridged: as §1
The test system of experiment [3] is Mycobacterium avium. In words: Inhibition of growth of Mycobacterium avium (ATCC 25291) was determined using microplate alamar blue assay at 10 ug/mL concentration with compound dissolved in DMSO. The procedure, abridged:
as §1

Experiment [4] deals with Mycobacterium avium. In words: Minimum inhibitory concentration against Mycobacterium avium (ATCC 25291). An outline of the steps:
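Alamar blue microplate assay in 7H9GC. BCG or M. avium ATCC 25291 at 2.5 × 10⁵ CFU/mL final, exposed to compound at 100, 50, 10 and 1 µg/mL in triplicate. Reagent added after 6+ days once growth controls turned pink, read after 24 h visually and by fluorescence. MIC₉₀ taken as the lowest concentration giving ~90% growth inhibition.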

The test system of experiment [5] is Mycobacterium avium. In words: Inhibition of growth of Mycobacterium avium (ATCC 25291) was determined using microplate alamar blue assay at 2 ug/mL concentration with compound dissolved in DMSO.

The structures appear in SMILES notation. Values after ≈ are worked out from the molar mass of the structure shown.

For the compound `CCCCCCCCC#Cc1cn([C@H]2C[C@H](O)[C@@H](CO)O2)c(=O)[nH]c1=O`, in the experiment on Mycobacterium avium [1], the inhibition at 100 µg/mL came out at 30%.

In the case of `CCCCCCCCCCC#Cc1cn([C@H]2C[C@H](O)[C@@H](CO)O2)c(=O)[nH]c1=O`, the inhibition at 50 µg/mL with Mycobacterium avium [2] turned out to be 0%. Moreover, the inhibition at 100 µg/mL in the experiment on Mycobacterium avium [1] came out at 75%.

`CCCCCCCCCCCCC#Cc1cn([C@H]2C[C@H](O)[C@@H](CO)O2)c(=O)[nH]c1=O`: the inhibition at 50 µg/mL in the experiment on Mycobacterium avium [2] stood at 30%. Further, in the experiment with Mycobacterium avium [1], the inhibition at 100 µg/mL was found to be 75%.

Take `CCCCCCCCC#Cc1cn([C@H]2C[C@H](O)[C@@H](CO)O2)c(=O)nc1N`: the inhibition at 10 µg/mL in the experiment with Mycobacterium avium [3] came out at 20%. Further, the inhibition at 50 µg/mL in the experiment with Mycobacterium avium [2] worked out at 50%. For the same compound, the inhibition at 100 µg/mL in the experiment on Mycobacterium avium [1] was found to be 75%.

On to `CCCCCCCCCCC#Cc1cn([C@H]2C[C@H](O)[C@@H](CO)O2)c(=O)nc1N`, for which the MIC90 in the experiment on Mycobacterium avium [4] was found to be 100 µg/mL (≈ 255 µM). Further, the inhibition at 10 µg/mL in the experiment on Mycobacterium avium [3] is 10%. Further, in the experiment on Mycobacterium avium [2], the inhibition at 50 µg/mL came to 60%. Besides, the inhibition at 100 µg/mL in the experiment on Mycobacterium avium [1] was found to be 100%.

As to `CCCCCC#Cc1cn([C@H]2C[C@H](O)[C@@H](CO)O2)c(=O)[nH]c1=O`, in the experiment on Mycobacterium avium [1], the inhibition at 100 µg/mL was determined as 25%.

In the experiment on Mycobacterium avium [4], `CC[C@H]1OC(=O)[C@H](C)[C@@H](O[C@H]2C[C@@](C)(OC)[C@@H](O)[C@H](C)O2)[C@H](C)[C@@H](O[C@@H]2O[C@H](C)C[C@H](N(C)C)[C@H]2O)[C@](C)(OC)C[C@@H](C)C(=O)[C@H](C)[C@@H](O)[C@]1(C)O` [CLARITHROMYCIN] returned an MIC90 of 2 µg/mL (≈ 2.67 µM). In addition, the inhibition at 2 µg/mL with Mycobacterium avium [5] came to 95%.

Regarding `CO[C@H]1/C=C/O[C@@]2(C)Oc3c(C)c(O)c4c(O)c(c(/C=N/N5CCN(C)CC5)c(O)c4c3C2=O)NC(=O)/C(C)=C\C=C\[C@H](C)[C@H](O)[C@@H](C)[C@@H](O)[C@@H](C)[C@H](OC(C)=O)[C@@H]1C` [RIFAMPIN], in the experiment with Mycobacterium avium [4], the MIC90 is 2 µg/mL (≈ 2.43 µM). The inhibition at 2 µg/mL with Mycobacterium avium [5] was found to be 90%.
